We go through two molecules from ChEMBL document CHEMBL4000155, “Synthesis and Antileukemic Activities of Piperlongumine and HDAC Inhibitor Hybrids against Acute Myeloid Leukemia Cells” (J Med Chem, 2016).

For series [1], the system named is U-937. Description: Induction of apoptosis in p53 null human U937 cells at 2 uM preincubated with NAC for 3 hrs followed by compound addition measured after 24 hrs by annexin V-FITC/PI staining based flow cytometry. In kind it is functional, cell-based. The procedure, abridged: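 U937 cells preincubated 3 h with 3 mM NAC or vehicle and washed with PBS to remove excess NAC. Then drug alone or with SAHA for 24 h. Apoptosis scored as % Annexin V+ by Annexin V-FITC/PI flow cytometry; vehicle DMSO < 0.1% v/v.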
(A flow cytometer gives signals particle by particle.)

Series [2] deals with U-937. Description: Induction of apoptosis in p53 null human U937 cells assessed as decrease in XIAP expression level by measuring ratio of XIAP to beta-actin level at 2 uM after 24 hrs by Western blot analysis relative to control. In kind it is functional. A digest of the protocol: (§1)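 U937 cells treated 24 h, alone or PL+SAHA. Whole-cell lysates (protease/phosphatase inhibitors) immunoblotted for γH2AX, CHK1, RAD51, Bim and XIAP. Band densitometry normalised to β-actin, then expressed as fold change relative to the untreated control.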
On the technique in general: In western blotting, separated proteins are transferred to a membrane and probed.

The test system of series [3] is U-937. Put plainly: Effect on SAHA-induced DNA damage in p53 null human U937 cells assessed as increase in gammaH2AX expression level by measuring ratio of gammaH2AX to beta-actin level at 2 uM after 24 hrs by Western blot analysis relative to control. The series is classed as functional. The procedure, abridged: as §1
Series [4] is described as follows: Antiproliferative activity against human CMY cells after 72 hrs by MTT assay. The series is classed as functional, cell-based.
The test system of another series is MCF-10A. Put plainly: Cytotoxicity against human MCF10A cells assessed as decrease in cell viability at 0.5 to 5 uM after 24 hrs by MTT assay. In kind it is cell-based. A digest of the protocol: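 MCF-10A (DMEM/F12, 5% horse serum, hydrocortisone, cholera toxin, insulin, EGF) and U937 (RPMI 1640, 10% FBS) were exposed to 0.5–5 μM, alone or PL+SAHA 1:1, for 24 h. MTT 0.05 mg/mL, 3 h at 37 °C, DMSO solubilization, A570. Viability given as mean ± SD of four to six independent experiments. DMSO <0.1% vehicle control.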

A short description of series [5]: Antiproliferative activity against human CMS cells after 72 hrs by MTT assay. In kind it is functional, cell-based. The procedure, abridged:
(§2)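 AML cell lines grown in RPMI 1640 with 10% FBS (20% for MOLM-13), 2 mM L-glutamine and penicillin/streptomycin at 37 °C, 5% CO2. Ara-C-resistant HL-60 and CMK sublines came from stepwise cytarabine selection and were kept in 600 nM or 300 nM cytarabine respectively. Cells were treated 72 h. MTT 0.05 mg/mL, 3 h at 37 °C, DMSO solubilization, absorbance at 570 nm. IC50 given ± SEM.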

For series [6], the system named is HL-60. Put plainly: Antiproliferative activity against Ara-C resistant human HL60 cells after 72 hrs by MTT assay. The series is classed as functional, cell-based. To be noted: HL-60, 72 h. A general note: Tetrazolium dyes change colour on reduction, which living cells bring about.
Series [7] deals with U-937. Description: Induction of DNA damage in p53 null human U937 cells assessed as increase in gammaH2AX expression level by measuring ratio of gammaH2AX to beta-actin level at 2 uM after 24 hrs by Western blot analysis relative to control. In kind it is functional. A digest of the protocol:
as §1

Series [8] relates to U-937. Put plainly: Induction of DNA damage in p53 null human U937 cells assessed as decrease in CHK1 expression level by measuring ratio of CHK1 to beta-actin level at 2 uM after 24 hrs by Western blot analysis relative to control. In kind it is functional. The procedure, abridged: as §1
In series [9] the test system is HL-60. Put plainly: Antiproliferative activity against human HL60 cells after 72 hrs by MTT assay. In kind it is functional, cell-based. To be noted: HL-60, 72 h.
In series [10] the test system is U-937. Put plainly: Upregulation of Rad51 protein expression in p53 null human U937 cells assessed as ratio of Rad51 to beta-actin level at 2 uM after 24 hrs by Western blot analysis relative to control.
A further series concerns MV4-11. Put plainly: Antiproliferative activity against human MV4-11 cells after 72 hrs by MTT assay. In kind it is functional, cell-based. The note with it: MV4-11, 72 h.
Series [11] relates to MOLM-13. Description: Antiproliferative activity against human MOLM13 cells harboring wild type p53/FLT3-ITD mutant after 72 hrs by MTT assay. In kind it is functional, cell-based. The note with it: MOLM-13, 72 h.
Series [12] deals with U-937. Put plainly: Antiproliferative activity against p53 null human U937 cells after 72 hrs by MTT assay. The series is classed as functional, cell-based. To be noted: U-937, 72 h.
Series [13] has as its system MOLM-13. Description: Induction of cell death in human MOLM13 cells harboring wild type p53/FLT3-ITD mutant assessed as combination index at 1 to 4 uM after 24 hrs in presence of SAHA by annexin V-FITC/PI staining based flow cytometry. The series is classed as functional. The procedure, abridged: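 Cells given SAHA and PL alone or together at 1:1 ratio for 24 h, then Annexin V-FITC/PI staining and flow cytometry. Combination index computed from the % Annexin V+ data; CI < 1 synergistic, = 1 additive, > 1 antagonistic. Triplicates, three independent experiments.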

Series [14] relates to U-937. Description: Induction of DNA damage in p53 null human U937 cells at 2 uM after 20 hrs by SYBR gold staining based alkaline comet assay. In kind it is functional, cell-based. The procedure, abridged:
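U937 cells treated 20 h with SAHA and PL alone or combined (16 h for hybrids). Alkaline single-cell gel electrophoresis, SYBR Gold staining, microscopy. Median % DNA in tail from 4 replicate gels ± s.e.m.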

Series [15] relates to MOLM-13. Put plainly: Induction of apoptosis in human MOLM13 cells harboring wild type p53/FLT3-ITD mutant at 4 uM after 24 hrs in presence of SAHA by annexin V-FITC/PI staining based flow cytometry. The series is classed as functional. A digest of the protocol: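 Cells treated 24 h, single agents or SAHA+PL at 1:1 (each drug at the stated concentration). Annexin V-FITC/PI kit staining, then flow cytometry, reported as % Annexin V+ cells. Three independent experiments in triplicate, with data from one representative experiment. DMSO <0.1% vehicle control.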

Series [16] has as its system U-937. Description: Induction of apoptosis in p53 null human U937 cells assessed as increase in Bim EL expression level by measuring ratio of Bim EL to beta-actin level at 2 uM after 24 hrs by Western blot analysis relative to control. In kind it is functional. A digest of the protocol:
as §1

The subject of the next series is OCI-AML-3. Put plainly: Antiproliferative activity against human OCI-AML3 cells after 72 hrs by MTT assay. In kind it is functional, cell-based. The note with it: OCI-AML-3, 72 h.
The subject of series [17] is CMK. Description: Antiproliferative activity against human CMK cells after 72 hrs in presence of SAHA by MTT assay. In kind it is functional, cell-based. A digest of the protocol: as §2
The subject of series [18] is CMK. Put plainly: Antiproliferative activity against Ara-C resistant human CMK cells after 72 hrs by MTT assay. The series is classed as functional, cell-based.
The species entered for a further series is Homo sapiens. The note with it: at 1 µM.
Series [19] deals with CMK. Put plainly: Antiproliferative activity against human CMK cells after 72 hrs by MTT assay. In kind it is functional, cell-based.
Series [20] is described as follows: Chemical stability of the compound in pH 7.4 phosphate buffer at 50 uM incubated up to 4 hrs in absence of GSH by HPLC analysis. In kind it is physicochemical. The note with it: pH 7.4, 4 h. A digest of the protocol:
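Compound at 50 μM incubated with or without 5 mM GSH in phosphate buffer pH 7.4 at 37 °C for up to 4 h. Mixtures analysed by HPLC with water/0.1% formic acid/10% methanol versus 0.1% formic acid in acetonitrile, 0.5 mL/min, 10–80% B gradient over 18 min.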

Structures are written as SMILES. Active and inactive are the calls of the source. The rule behind the calls is not given here.

As usually defined, the IC50 is the concentration at which inhibition is half-maximal. In the case of `COc1cc(/C=C/C(=O)N2CCC=CC2=O)cc(OC)c1OC` [PIPLARTINE], the result in the series on U-937 [1] and with U-937 [14] was inactive. In addition, the Ratio in the series on U-937 [2] was 1; with U-937 [3] it was 4.1; with U-937 [7], 1; with U-937 [8], 1; in the series on U-937 [10], 1.4; in the series with U-937 [16], 1. Also, the IC50 is 1620 nM in series [4]; 3100 nM in series [5]; 2250 nM with HL-60 [6]; 1780 nM with HL-60 [9]; 1440 nM in the series on MV4-11; 1840 nM in the series with MOLM-13 [11]. Also, the IC50 was determined as 2170 nM with U-937 [12]; 1870 nM in the series with OCI-AML-3; 613 nM with CMK [17]; 1910 nM with CMK [18]; 2820 nM with CMK [19]. Further, the Activity result is “Non-Toxic” in the series with MCF-10A and 77.5% in the series with MOLM-13 [15]. In the series on MOLM-13 [13], the CI entry is reported as “<=1.1”. In the series listed under Homo sapiens, the inhibition result is “inactive”.
Consider `COc1cc(/C=C/C(=O)N2CCC=CC2=O)cc(OC)c1OCCCCCCC(=O)NO`, for which the outcome in the series on U-937 [1] was inactive. The Ratio with U-937 [2] came to 0.6; in the series on U-937 [7], 4.5; with U-937 [8], 0.7; in the series on U-937 [16], 1.8. Besides, the 50% inhibitory concentration (IC50) came to 185 nM in series [4]; 385 nM in [5]; 692 nM in the series with HL-60 [6]; 357 nM with HL-60 [9]; 230 nM in the series with MV4-11; 454 nM in the series on MOLM-13 [11]. Moreover, the concentration for half-maximal inhibition (IC50) worked out at 498 nM in the series on U-937 [12], 615 nM in the series on OCI-AML-3, 215 nM with CMK [18] and 256 nM in the series on CMK [19]. In addition, the Activity entry with MCF-10A is listed as “Non-Toxic”. For the same molecule, the result in the series on U-937 [14] was Active. Further, in series [20], the Stability result is recorded as “Stable”. For the same molecule, the inhibition result in the series listed under Homo sapiens is “Active”.
